The text below walks through data of ChEMBL document CHEMBL3120053, “Airborne antituberculosis activity of Eucalyptus citriodora essential oil” (J Nat Prod, 2014).

Values after ≈ are worked out from the molar mass of the structure shown.

The nature of data set [1]: Partition coefficient, log K of the compound in n-hexane/methyl tert-butylether/acetonitrile 10:1:10 solvent system by HSCCC/EECCC analysis. It is filed as physicochemical. The method in brief:
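K values derived from volumetric measurements of the HSCCC run. Fraction collection began 1 h after loading at 4 min (6 mL) per fraction. Elution ran 5 h, then sweep elution and extrusion of the stationary phase for another 5 h, giving 160 TLC-monitored fractions.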

Data set [2] deals with Mycobacterium tuberculosis. The data set is described as follows: Antimicrobial activity against Mycobacterium tuberculosis H37Rv assessed as growth inhibition by gaseous contact assay relative to control. It is filed as functional. The gist of the method: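 Gaseous contact (microatmosphere) assay. Virulent pan-sensitive M.tb H37Rv (ATCC 27294) frozen stocks were diluted so 100 μL gave 200−400 colonies on Middlebrook 7H11 agar, then dried 4−5 h at room temperature. 5 μL of sample in EtOAc (100 mg/mL) went on a filter disk in the inverted lid (≈70 cm3 headspace). Plates were sealed, held at 37 °C, cfu counted at 21 days, and % inhibition calculated.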

Data set [3] has as its system Mycobacterium tuberculosis. Nature of the data set: Antimicrobial activity against Mycobacterium tuberculosis H37Rv by BACTEC radiometric assay. It is filed as functional.

`C=C(C)[C@@H]1CC[C@@]2(C)CCCC(=C)[C@@H]2C1` [BETA-SELINENE]: the “log K” value in data set [1] is recorded as 1.79.

As for `CC(C)=CCC/C(C)=C/CC/C(C)=C/C=O`, in data set [1], the “log K” value is recorded as 1.79.

Regarding `C[C@@H]1CC[C@@H](C(C)(C)O)C(O)C1` (some centres undefined), in data set [1], the “log K” value is reported as 0.87.

As for `C=C(C)[C@@H]1CC[C@@H](C)C[C@H]1OC(C)=O`, the “log K” value in data set [1] was determined as 1.55.

Take `Cc1cc(C(C)(C)C)cc(C(C)(C)C)c1O`: in data set [1], the “log K” value stood at 1.79.

For the compound `C=CC(C)(O)CCC=C(C)C` (centres undefined) [LINALOOL], the “log K” value in data set [1] was 0.74.

For the compound `C[C@H]1CC[C@@H]2[C@H]1[C@@H]1[C@H](CC[C@]2(C)O)C1(C)C`, in data set [1], the “log K” value is given as 1.18.

With `CC(C)=CCC[C@H](C)CC=O` [(-)-CITRONELLAL], the “log K” value in data set [1] came out at 1.02. For the same compound, the “growth inhibition (GI)” value in data set [2] came out at 18%.

`CC1=CCC[C@]2(C)CC[C@@H](C(C)(C)O)C[C@@H]12`: the “log K” value in data set [1] was found to be 1.8.

One may read the MIC as the lowest concentration found to suppress growth. As to `CC(C)=CCC/C(C)=C\CO` [NEROL], the MIC in data set [3] turned out to be 128 µg/mL (≈ 830 µM).

As for `C=C(C)[C@H]1CC[C@H](C)C[C@H]1O` (relative stereo), in data set [1], the “log K” value was found to be 0.82.

The compound `CC(C)=CCC/C(C)=C/CO` [GERANIOL] returned an MIC in data set [3] of 64 µg/mL (≈ 415 µM).

As for `CC(C)=CCC/C(C)=C/CC/C(C)=C/CC/C(C)=C/CO` [GERANYLGERANIOL], in data set [1], the “log K” value is 1.6.

In the case of `C=C1CC/C=C(\C)CC[C@@H]2[C@@H]1CC2(C)C` [BETA-CARYOPHYLLENE], the “log K” value in data set [1] is listed as 2.98.

In the case of `CC12CCC(CC1)C(C)(C)O2` [EUCALYPTOL], in data set [2], the “growth inhibition (GI)” value was 0%.

As to `C=C(C)[C@H]1CC[C@@H](C)C[C@H]1O` (relative stereo), the “log K” value in data set [1] was 2.98.

Take `CC1=C[C@@H]2[C@@H](CC1)[C@@](C)(O)CC[C@H]2C(C)C` [T-CADINOL]: in data set [1], the “log K” value was 1.55.

In the case of `C[C@@H]1CC[C@H]2[C@@H]1[C@H]1[C@@H](CC[C@]2(C)O)C1(C)C`, the “log K” value in data set [1] was 1.55.

For the compound `CC1=C[C@H]2[C@H](C(C)C)CC[C@@H](C)[C@]2(O)CC1`, the “log K” value in data set [1] is listed as 1.8.

With `C=C1CCC[C@]2(C)CC[C@@H](C(C)(C)O)C[C@@H]12` [BETA-EUDESMOL], the “log K” value in data set [1] was 1.6.

As to `CC1=CC[C@@H](C(C)(C)O)CC1` [ALPHA-TERPINEOL], the “log K” value in data set [1] is 0.82.

Consider `CC(C)=CCCC(C)CCO` (centres undefined) [CITRONELLOL], for which the “log K” value in data set [1] turned out to be 0.69. The MIC in data set [3] was 64 µg/mL (≈ 410 µM). The “growth inhibition (GI)” value in data set [2] turned out to be 100%.

Turning to `CC1=C[C@@H]2C(=C(C)CC[C@H]2C(C)C)CC1` [(+)-DELTA-CADINENE], in data set [1], the “log K” value was 2.98.

As for `CC(=O)OCCC(C)CCC=C(C)C` (centres undefined) [CITRONELLYL ACETATE], the “log K” value in data set [1] stood at 1.55.

As to `C=C1CC[C@@H]2[C@H]([C@@H]3[C@H](C)CC[C@H]13)C2(C)C`, in data set [1], the “log K” value came to 2.98.

Take `CC12CCCCC1=CC(=O)CC2` (centres undefined): the “log K” value in data set [1] is reported as 1.55.

On to `C=C1CCCC(C)(C)[C@H]2C=C(C)CC[C@@H]12`, for which, in data set [1], the “log K” value amounted to 1.6.

`CC1(C)C[C@H]2[C@H]1CC[C@]1(C)CCC[C@@]2(O)C1`: in data set [1], the “log K” value is on record as 1.6.

`CC(C)=CCC/C(C)=C/CC/C(C)=C/CO` [FARNESOL]: the “log K” value in data set [1] worked out at 1.79. The MIC in data set [3] amounted to 8 µg/mL (≈ 36 µM).

For `C=C(C)[C@@H]1CC[C@@H](C)C[C@H]1O` [ISOPULEGOL], the “log K” value in data set [1] was found to be 0.87. For the same compound, the “growth inhibition (GI)” value in data set [2] is 64%.

With `C/C1=C\CC(C)(C)/C=C/C[C@@]2(C)O[C@@H]2CC1`, the “log K” value in data set [1] is given as 1.55.

As for `C[C@@H]1CC[C@@H]2[C@@H]1[C@H]1[C@@H](CC[C@@]2(C)O)C1(C)C` [GLOBULOL], the “log K” value in data set [1] was determined as 1.79.

For `CC1=CC[C@H]2C(C)=CC[C@@H](C(C)C)[C@@H]2C1`, in data set [1], the “log K” value was determined as 2.98.

Turning to `C=C1CC[C@@H]2[C@H]([C@H]3[C@H]1CC[C@]3(C)O)C2(C)C` [SPATHULENOL], the “log K” value in data set [1] is 1.18.
